# From ChEMBL document CHEMBL3588859, “Structure activity relationship study of Mezzettiasides natural products and their four new disaccharide analogues for anticancer/antibacterial activity” (Medchemcomm, 2014)
# Assays:
# Bacillus subtilis = assay: Antibacterial activity against Bacillus subtilis JH642 expressing trpC2 pheA assessed as reduction in bacterial growth incubated for 18 to 24 hrs by broth dilution method; assay type: functional
# NCI-H460 = assay: Anticancer activity against human NCI-H460 cells assessed as reduction in cell viability incubated for 48 hrs by MTT assay; assay type: functional, cell-based; settings: NCI-H460, 48 h
# Escherichia coli = assay: Antibacterial activity against Escherichia coli BAS901 expressing delta-imp assessed as reduction in bacterial growth incubated for 18 to 24 hrs by broth dilution method; assay type: functional
# Method in brief: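 The imp strain was grown in LB with kanamycin at 50 μg/mL overnight, diluted 10-fold, and shaken at 37 °C for 45 min to 2 h (about 10^8 CFU/mL). Diluted about 1000-fold to 10^5 CFU/mL. Drug stocks were 25 mM in DMSO, made up at 4X, and serially diluted 1:2 over seven concentrations. OD600 was read.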
# Enterococcus faecalis = assay: Antibacterial activity against Enterococcus faecalis assessed as reduction in bacterial growth incubated for 18 to 24 hrs by broth dilution method; assay type: functional
# Method in brief: (§1)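 Grown in Brain Heart Infusion broth overnight, diluted 10-fold, and shaken at 37 °C for 45 min to 2 h (about 10^8 CFU/mL). Diluted about 1000-fold to 10^5 CFU/mL. Compounds came from 25 mM DMSO stocks, were made up at 4X working strength, and were serially diluted 1:2 over seven concentrations in microtiter wells. OD600 was read.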
# Staphylococcus aureus [1] = assay: Antibacterial activity against methicillin-resistant Staphylococcus aureus MW2 assessed as reduction in bacterial growth incubated for 18 to 24 hrs by broth dilution method; assay type: functional
# Method in brief: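 Broth […] per NCCLS M7-A6. S. aureus grown overnight in Mueller Hinton Broth, diluted 10-fold, shaken at 37 °C for 45 min–2 h to approx. 10^8 CFU/mL, then diluted ~1000-fold to 10^5 CFU/mL. Compounds from 25 mM DMSO stocks, 1:2 serial dilution over seven concentrations.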
# Enterococcus faecium = assay: Antibacterial activity against Enterococcus faecium assessed as reduction in bacterial growth incubated for 18 to 24 hrs by broth dilution method; assay type: functional; method in brief: as §1
# Staphylococcus aureus [2] = assay: Antibacterial activity against methicillin-sensitive Staphylococcus aureus HG003 assessed as reduction in bacterial growth incubated for 18 to 24 hrs by broth dilution method; assay type: functional
# Method in brief: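 Cultured overnight in Mueller Hinton Broth, diluted 10-fold, and shaken at 37 °C for 45 min to 2 h (about 10^8 CFU/mL). Diluted about 1000-fold to 10^5 CFU/mL. Compounds came from 25 mM DMSO stocks, were prepared at 4X, and were serially diluted 1:2 to seven concentrations. OD600 was recorded.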
# [3] = Anticancer activity against human […] cells assessed as reduction in cell viability incubated for 48 hrs by MTT assay; assay type: functional; settings: read-out: ED50 (the source's name)
# Lu1 = assay: Anticancer activity against human Lu1 cells assessed as reduction in cell viability incubated for 48 hrs by MTT assay; assay type: functional; settings: Lu1, 48 h, read-out: ED50 (the source's name)
# KB = assay: Anticancer activity against human KB cells assessed as reduction in cell viability incubated for 48 hrs by MTT assay; assay type: functional; settings: read-out: ED50 (the source's name)
SMILES,MIC (Bacillus subtilis),IC50 (NCI-H460),MIC (Escherichia coli),MIC (Enterococcus faecalis),MIC (Staphylococcus aureus [1]),MIC (Enterococcus faecium),MIC (Staphylococcus aureus [2]),EC50 [3],EC50 (Lu1),EC50 (KB)
CCCCCCCCCCCCO[C@@H]1O[C@@H](C)[C@H](O[C@@H]2O[C@@H](C)[C@H](OC(C)=O)[C@@H](O[C@@H]3O[C@@H](C)[C@H](O)[C@@H](OC(C)=O)[C@H]3OC(C)=O)[C@H]2O)[C@@H](O)[C@H]1O,8 µM,,,,,,,,,
CCCCCCCCCCCCO[C@@H]1O[C@@H](C)[C@H](O[C@@H]2O[C@@H](C)[C@H](OC(C)=O)[C@@H](O[C@@H]3O[C@@H](C)[C@H](OC(C)=O)[C@@H](O[C@@H]4O[C@@H](C)[C@H](O)[C@@H](O)[C@H]4OC(C)=O)[C@H]3OC(C)=O)[C@H]2O)[C@@H](O)[C@H]1O,8 µM,,,,,,,,,
CCCCCCCCCCCCO[C@@H]1O[C@@H](C)[C@H](O[C@@H]2O[C@@H](C)[C@H](OC(C)=O)[C@@H](O[C@@H]3O[C@@H](C)[C@H](OC(C)=O)[C@@H](O[C@@H]4O[C@@H](C)[C@H](OC(C)=O)[C@@H](O)[C@H]4OC(C)=O)[C@H]3OC(C)=O)[C@H]2O)[C@@H](O)[C@H]1O,4 µM,8 µM,,,,,,,,
CCCCCCCCCCCCO[C@@H]1O[C@@H](C)[C@H](O[C@@H]2O[C@@H](C)[C@H](OC(C)=O)[C@@H](O[C@@H]3O[C@@H](C)[C@H](O)[C@@H](O[C@@H]4O[C@@H](C)[C@H](OC(C)=O)[C@@H](O)[C@H]4O)[C@H]3OC(C)=O)[C@H]2O)[C@@H](O)[C@H]1O,8 µM,,,,,,,,,
CCCCCCCCO[C@@H]1O[C@@H](C)[C@H](OC(=O)CCCCC)[C@@H](O[C@@H]2O[C@@H](C)[C@H](OC(C)=O)[C@@H](O[C@@H]3O[C@@H](C)[C@H](OC(C)=O)[C@@H](O[C@@H]4O[C@@H](C)[C@H](O)[C@@H](OC(C)=O)[C@H]4O)[C@H]3O)[C@H]2OC(C)=O)[C@H]1O,> 128 µM,40 µM,,,,,,,,
CCCCCCCCO[C@@H]1O[C@@H](C)[C@H](OC(=O)CCCCC)[C@@H](O[C@@H]2O[C@@H](C)[C@H](OC(C)=O)[C@@H](O[C@@H]3O[C@@H](C)[C@H](OC(C)=O)[C@@H](O[C@@H]4O[C@@H](C)[C@H](O)[C@@H](O)[C@H]4OC(C)=O)[C@H]3O)[C@H]2OC(C)=O)[C@H]1O,64 µM,259 µM,> 32 µM,32 µM,> 32 µM,> 32 µM,> 32 µM,,,
CCCCCCCCO[C@@H]1O[C@@H](C)[C@H](OC(=O)CCCCC)[C@@H](O[C@@H]2O[C@@H](C)[C@H](OC(C)=O)[C@@H](O[C@@H]3O[C@@H](C)[C@H](OC(C)=O)[C@@H](O[C@@H]4O[C@@H](C)[C@H](O)[C@@H](O)[C@H]4O)[C@H]3O)[C@H]2OC(C)=O)[C@H]1O,32 µM,18 µM,> 32 µM,32 µM,> 32 µM,> 32 µM,> 32 µM,,,
CCCCCCCCO[C@@H]1O[C@@H](C)[C@H](OC(=O)CCCCC)[C@@H](O[C@@H]2O[C@@H](C)[C@H](OC(C)=O)[C@@H](OC(=O)CCC)[C@H]2OC(C)=O)[C@H]1O,> 128 µM,32 µM,,,,,,,,
CCCCCCCCO[C@@H]1O[C@@H](C)[C@H](OC(=O)CCCCC)[C@@H](O[C@@H]2O[C@@H](C)[C@H](OC(C)=O)[C@@H](OC(=O)C(C)(C)C)[C@H]2OC(C)=O)[C@H]1O,> 128 µM,141 µM,,,,,,,,
CCCCCCCCO[C@@H]1O[C@@H](C)[C@H](OC(=O)CCCCC)[C@@H](O[C@@H]2O[C@@H](C)[C@H](OC(C)=O)[C@@H](OC(=O)C(C)C)[C@H]2OC(C)=O)[C@H]1O,> 128 µM,47 µM,,,,,,,,
CCCCCCCCO[C@@H]1O[C@@H](C)[C@H](OC(=O)CCCCC)[C@@H](O[C@@H]2O[C@@H](C)[C@H](OC(C)=O)[C@@H](OC(=O)CC(C)C)[C@H]2OC(C)=O)[C@H]1O,> 128 µM,79 µM,,,,,,,,
CCCCCCCCCCCCO[C@@H]1O[C@@H](C)[C@H](O[C@@H]2O[C@@H](C)[C@H](OC(C)=O)[C@@H](O[C@@H]3O[C@@H](C)[C@H](OC(C)=O)[C@@H](O)[C@H]3OC(C)=O)[C@H]2O)[C@@H](O)[C@H]1O,32 µM,,,,,,,,,
CCCCCCCCCCCCO[C@@H]1O[C@@H](C)[C@H](O[C@@H]2O[C@@H](C)[C@H](OC(C)=O)[C@@H](O[C@@H]3O[C@@H](C)[C@H](OC(C)=O)[C@@H](O[C@@H]4O[C@@H](C)[C@H](OC(C)=O)[C@@H](O)[C@H]4O)[C@H]3OC(C)=O)[C@H]2O)[C@@H](O)[C@H]1O,4 µM,,,,,,,,,
CCCCCCCCO[C@@H]1O[C@@H](C)[C@H](OC(=O)CCCCC)[C@@H](O[C@@H]2O[C@@H](C)[C@H](OC(C)=O)[C@@H](O[C@@H]3O[C@@H](C)[C@H](OC(C)=O)[C@@H](O)[C@H]3OC(C)=O)[C@H]2OC(C)=O)[C@H]1O [MEZZETTIASIDE 2],> 128 µM,17 µM,,,,,,5 µM,10 µM,7 µM
CCCCCCCCO[C@@H]1O[C@@H](C)[C@H](OC(=O)CCCCC)[C@@H](O[C@@H]2O[C@@H](C)[C@H](OC(C)=O)[C@@H](O[C@@H]3O[C@@H](C)[C@H](OC(C)=O)[C@@H](OC(C)=O)[C@H]3O)[C@H]2OC(C)=O)[C@H]1O [MEZZETTIASIDE 3],> 128 µM,10 µM,,,,,,6 µM,14 µM,17 µM
CCCCCCCCO[C@@H]1O[C@@H](C)[C@H](OC(=O)CCCCC)[C@@H](O[C@@H]2O[C@@H](C)[C@H](OC(C)=O)[C@@H](O[C@@H]3O[C@@H](C)[C@H](OC(C)=O)[C@@H](O)[C@H]3O)[C@H]2OC(C)=O)[C@H]1O [MEZZETTIASIDE 4],8 µM,9 µM,> 32 µM,16 µM,> 32 µM,16 µM,32 µM,8 µM,25 µM,19 µM
CCCCCCCCO[C@@H]1O[C@@H](C)[C@H](OC(=O)CCCCC)[C@@H](O[C@@H]2O[C@@H](C)[C@H](OC(C)=O)[C@@H](O[C@@H]3O[C@@H](C)[C@H](O)[C@@H](O)[C@H]3OC(C)=O)[C@H]2OC(C)=O)[C@H]1O [MEZZETTIASIDE 8],16 µM,24 µM,> 32 µM,> 32 µM,> 32 µM,> 32 µM,> 32 µM,10 µM,25 µM,> 20 µM
CCCCCCCCO[C@@H]1O[C@@H](C)[C@H](OC(=O)CCCCC)[C@@H](O[C@@H]2O[C@@H](C)[C@H](O)[C@@H](OC(C)=O)[C@H]2OC(C)=O)[C@H]1O [MEZZETTIASIDE 9],16 µM,151 µM,> 32 µM,32 µM,> 32 µM,> 32 µM,> 32 µM,> 20 µM,9 µM,19 µM
CCCCCCCCO[C@@H]1O[C@@H](C)[C@H](OC(=O)CCCCC)[C@@H](O[C@@H]2O[C@@H](C)[C@H](OC(C)=O)[C@@H](OC(C)=O)[C@H]2OC(C)=O)[C@H]1O [MEZZETTIASIDE 11],> 128 µM,15 µM,,,,,,14 µM,9 µM,20 µM
CCCCCCCCO[C@@H]1O[C@@H](C)[C@H](OC(=O)CCCCC)[C@@H](O[C@@H]2O[C@@H](C)[C@H](OC(C)=O)[C@@H](O)[C@H]2OC(C)=O)[C@H]1O [MEZZETTIASIDEIDE 10],> 128 µM,> 500 µM,,,,,,> 20 µM,> 20 µM,> 20 µM
